What all share (format): functional
Test [1] concerns Streptococcus pneumoniae. Briefly: Antimicrobial activity against Streptococcus pneumoniae 10 expressing mefA after 20 hrs by agar dilution method. Conditions: Streptococcus pneumoniae, 20 h; read-out: MIC. The method in brief:
(§1)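 Streptococci, H. influenzae and M. catarrhalis were precultured on blood agar plates. Suspensions of about 10⁶ CFU/ml were inoculated onto sensitivity disk agar supplemented with 5% horse blood and incubated at 37 °C for 20 h. MIC was read as the lowest drug concentration with no visible growth.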
For orientation: In agar dilution, organisms are placed on agar that contains the substance at set levels.

In test [2] the test system is Streptococcus pneumoniae. Briefly: Antimicrobial activity against Streptococcus pneumoniae 5 constitutively expressing ermB/mefA after 20 hrs by agar dilution method. Conditions: Streptococcus pneumoniae, 20 h; read-out: MIC. The method in brief:
as §1

For test [3], the system named is Staphylococcus aureus. Briefly: Antimicrobial activity against drug-susceptible Staphylococcus aureus 209P JC-1 after 20 hrs by agar dilution method. Conditions: Staphylococcus aureus, 209P, 20 h; read-out: MIC. The method in brief: (§2)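 Agar dilution MIC. S. aureus seed culture was grown in sensitivity test broth. Cell suspension (about 10⁶ CFU/ml) was inoculated onto sensitivity disk agar with 5% horse blood and incubated at 37 °C for 20 h. MIC was the lowest drug concentration that prevented visible growth.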

Test [4] relates to Haemophilus influenzae. Briefly: Antimicrobial activity against drug-susceptible Haemophilus influenzae 3 after 20 hrs by agar dilution method. The following applies: Haemophilus influenzae, 20 h; read-out: MIC. The method in brief:
as §1

In test [5] the test system is Streptococcus pneumoniae. Briefly: Antimicrobial activity against drug-susceptible Streptococcus pneumoniae 2 after 20 hrs by agar dilution method. The following applies: Streptococcus pneumoniae, 20 h; read-out: MIC. The method in brief: as §1
Test [6] deals with Haemophilus influenzae. Briefly: Antimicrobial activity against drug-susceptible Haemophilus influenzae 1 after 20 hrs by agar dilution method. The following applies: Haemophilus influenzae, 20 h; read-out: MIC. The method in brief: as §1
In test [7] the test system is Streptococcus pneumoniae. Briefly: Antimicrobial activity against drug-susceptible Streptococcus pneumoniae DP1 Type1 after 20 hrs by agar dilution method. The following applies: Streptococcus pneumoniae, 20 h; read-out: MIC. The method in brief: as §1
In test [8] the test system is Staphylococcus aureus. Briefly: Antimicrobial activity against Staphylococcus aureus 4 constitutively expressing ermA after 20 hrs by agar dilution method. The method in brief:
as §2

In test [9] the test system is Haemophilus influenzae. Briefly: Antimicrobial activity against drug-susceptible Haemophilus influenzae 2 after 20 hrs by agar dilution method. The following applies: Haemophilus influenzae, 20 h; read-out: MIC. The method in brief: as §1
For test [10], the system named is Streptococcus pneumoniae. Briefly: Antimicrobial activity against Streptococcus pneumoniae 7 expressing inducible ermB after 20 hrs by agar dilution method. Conditions: Streptococcus pneumoniae, 20 h; read-out: MIC. The method in brief:
as §1

The subject of test [11] is Streptococcus pyogenes. Briefly: Antimicrobial activity against drug-susceptible Streptococcus pyogenes 1 after 20 hrs by agar dilution method. Conditions: Streptococcus pyogenes, 20 h; read-out: MIC. The method in brief:
as §1

In test [12] the test system is Moraxella catarrhalis. Briefly: Antimicrobial activity against drug-susceptible Moraxella catarrhalis 2 after 20 hrs by agar dilution method. Conditions: Moraxella catarrhalis, 20 h; read-out: MIC. The method in brief:
as §1

For test [13], the system named is Staphylococcus aureus. Briefly: Antimicrobial activity against Staphylococcus aureus 5 expressing inducible ermB after 20 hrs by agar dilution method. The following applies: Staphylococcus aureus, 20 h; read-out: MIC. The method in brief: as §2
Test [14] has as its system Staphylococcus aureus. Briefly: Antimicrobial activity against drug-susceptible Staphylococcus aureus 3 after 20 hrs by agar dilution method. The following applies: Staphylococcus aureus, 20 h; read-out: MIC. The method in brief:
as §2

For test [15], the system named is Haemophilus influenzae. Briefly: Antimicrobial activity against drug-susceptible Haemophilus influenzae 4 after 20 hrs by agar dilution method. Conditions: Haemophilus influenzae, 20 h; read-out: MIC. The method in brief:
as §1

For test [16], the system named is Streptococcus pneumoniae. Briefly: Antimicrobial activity against Streptococcus pneumoniae 9 expressing mefA after 20 hrs by agar dilution method. The following applies: Streptococcus pneumoniae, 20 h; read-out: MIC. The method in brief: as §1
Test [17] has as its system Streptococcus pyogenes. Briefly: Antimicrobial activity against Streptococcus pyogenes 3 expressing mefA after 20 hrs by agar dilution method. The following applies: Streptococcus pyogenes, 20 h; read-out: MIC. The method in brief: as §1
Test [18] relates to Staphylococcus aureus. Briefly: Antimicrobial activity against drug-susceptible Staphylococcus aureus 2 after 20 hrs by agar dilution method. Conditions: Staphylococcus aureus, 20 h; read-out: MIC. The method in brief: as §2
Test [19] has as its system Streptococcus pneumoniae. Briefly: Antimicrobial activity against Streptococcus pneumoniae 8 expressing inducible ermB after 20 hrs by agar dilution method. Conditions: Streptococcus pneumoniae, 20 h; read-out: MIC. The method in brief: as §1
The test system of test [20] is Streptococcus pyogenes. Briefly: Antimicrobial activity against Streptococcus pyogenes 2 constitutively expressing ermB after 20 hrs by agar dilution method. The method in brief:
as §1

The test system of test [21] is Moraxella catarrhalis. Briefly: Antimicrobial activity against drug-susceptible Moraxella catarrhalis 1 after 20 hrs by agar dilution method. Conditions: Moraxella catarrhalis, 20 h; read-out: MIC. The method in brief:
as §1

For test [22], the system named is Staphylococcus aureus. Briefly: Antimicrobial activity against Staphylococcus aureus 6 expressing inducible ermB after 20 hrs by agar dilution method. The method in brief: as §2
Test [23] relates to Streptococcus pneumoniae. Briefly: Antimicrobial activity against Streptococcus pneumoniae 6 constitutively expressing ermB after 20 hrs by agar dilution method. Conditions: Streptococcus pneumoniae, 20 h; read-out: MIC. The method in brief:
as §1

Molecules are shown by their SMILES. Values after ≈ are worked out from the molar mass of the structure shown. Some results are limits rather than exact numbers.

Take `CCOC(=O)[C@H]1[C@H](C)O[C@@H](O[C@H]2[C@H](N(C)C)[C@@H](O)[C@H](O[C@H]3[C@@H](CC=O)C[C@@H](C)[C@@H](OC(C)=O)CN(CCCCc4ccccc4)CCCOC(=O)C[C@@H](OC(=O)CC)[C@@H]3OC)O[C@@H]2C)C[C@@]1(C)OC(C)=O`: the MIC in the test with Streptococcus pneumoniae [1] was 0.25 µg/mL (≈ 0.248 µM); with Streptococcus pneumoniae [2] it was above 128 µg/mL; with Staphylococcus aureus [3] it was 0.5 µg/mL (≈ 0.496 µM); in the test on Haemophilus influenzae [4], 4 µg/mL (≈ 3.97 µM); in the test on Streptococcus pneumoniae [5] it was 0.25 µg/mL (≈ 0.248 µM); in the test with Haemophilus influenzae [6], above 128 µg/mL. The MIC with Streptococcus pneumoniae [7] was 0.25 µg/mL (≈ 0.248 µM); with Staphylococcus aureus [8] it was above 128 µg/mL; with Haemophilus influenzae [9] it was 2 µg/mL (≈ 1.99 µM); with Streptococcus pneumoniae [10] it was 8 µg/mL (≈ 7.94 µM); in the test on Streptococcus pyogenes [11], 0.25 µg/mL (≈ 0.248 µM); with Moraxella catarrhalis [12] it was 0.5 µg/mL (≈ 0.496 µM). Moreover, the MIC in the test on Staphylococcus aureus [13] amounted to 0.5 µg/mL (≈ 0.496 µM); in the test with Staphylococcus aureus [14], 0.5 µg/mL (≈ 0.496 µM); in the test on Haemophilus influenzae [15], 8 µg/mL (≈ 7.94 µM); in the test with Streptococcus pneumoniae [16], 0.5 µg/mL (≈ 0.496 µM); in the test on Streptococcus pyogenes [17] it was 0.25 µg/mL (≈ 0.248 µM); in the test with Staphylococcus aureus [18], 1 µg/mL (≈ 0.993 µM). The MIC in the test on Streptococcus pneumoniae [19] is 32 µg/mL (≈ 31.8 µM); against Streptococcus pyogenes [20], above 128 µg/mL; in the test with Moraxella catarrhalis [21], 0.25 µg/mL (≈ 0.248 µM); against Staphylococcus aureus [22] it was 1 µg/mL (≈ 0.993 µM).

Consider `CCOC(=O)[C@H]1[C@H](C)O[C@@H](O[C@H]2[C@H](N(C)C)[C@@H](O)[C@H](O[C@H]3[C@@H](CC=O)C[C@@H](C)[C@@H](O)CN(CCCCc4ccccc4)CC[C@@H](C)OC(=O)C[C@@H](OC(=O)CC)[C@@H]3OC)O[C@@H]2C)C[C@@]1(C)OC(C)=O`, for which the MIC with Streptococcus pneumoniae [1] came out at 0.06 µg/mL (≈ 0.0613 µM); with Streptococcus pneumoniae [2], 128 µg/mL (≈ 131 µM); with Staphylococcus aureus [3] it was 0.13 µg/mL (≈ 0.133 µM); in the test on Haemophilus influenzae [4], 4 µg/mL (≈ 4.08 µM); with Streptococcus pneumoniae [5], 0.13 µg/mL (≈ 0.133 µM); in the test on Haemophilus influenzae [6], 32 µg/mL (≈ 32.7 µM). The MIC in the test on Streptococcus pneumoniae [7] is 0.06 µg/mL (≈ 0.0613 µM); with Staphylococcus aureus [8], above 128 µg/mL; with Haemophilus influenzae [9], 1 µg/mL (≈ 1.02 µM); in the test on Streptococcus pneumoniae [10], 8 µg/mL (≈ 8.17 µM); with Streptococcus pyogenes [11], 0.06 µg/mL (≈ 0.0613 µM); in the test on Streptococcus pneumoniae [23], above 128 µg/mL. Also, the MIC was determined as 0.25 µg/mL (≈ 0.255 µM) with Moraxella catarrhalis [12]; 0.5 µg/mL (≈ 0.511 µM) with Staphylococcus aureus [13]; 0.25 µg/mL (≈ 0.255 µM) in the test on Staphylococcus aureus [14]; 8 µg/mL (≈ 8.17 µM) in the test on Haemophilus influenzae [15]; 0.06 µg/mL (≈ 0.0613 µM) with Streptococcus pneumoniae [16]; 0.13 µg/mL (≈ 0.133 µM) in the test on Streptococcus pyogenes [17]. Further, the MIC in the test with Staphylococcus aureus [18] is 0.5 µg/mL (≈ 0.511 µM); with Streptococcus pneumoniae [19], 8 µg/mL (≈ 8.17 µM); with Streptococcus pyogenes [20], above 128 µg/mL; in the test with Moraxella catarrhalis [21], 0.13 µg/mL (≈ 0.133 µM); with Staphylococcus aureus [22] it was 0.5 µg/mL (≈ 0.511 µM).

Consider `CCOC(=O)[C@H]1[C@H](C)O[C@@H](O[C@H]2[C@H](N(C)C)[C@@H](O)[C@H](O[C@H]3[C@@H](CC=O)C[C@@H](C)[C@@H](OC(C)=O)CN(CCCCc4ccccc4)CC[C@@H](C)OC(=O)C[C@@H](OC(=O)CC)[C@@H]3OC)O[C@@H]2C)C[C@@]1(C)OC(C)=O`, for which the MIC is 0.25 µg/mL (≈ 0.245 µM) with Streptococcus pneumoniae [1]; above 128 µg/mL in the test on Streptococcus pneumoniae [2]; 0.5 µg/mL (≈ 0.49 µM) with Staphylococcus aureus [3]; 16 µg/mL (≈ 15.7 µM) in the test with Haemophilus influenzae [4]; 0.25 µg/mL (≈ 0.245 µM) in the test on Streptococcus pneumoniae [5]; above 128 µg/mL in the test on Haemophilus influenzae [6]. Further, the MIC is 0.25 µg/mL (≈ 0.245 µM) with Streptococcus pneumoniae [7]; above 128 µg/mL against Staphylococcus aureus [8]; 2 µg/mL (≈ 1.96 µM) in the test with Haemophilus influenzae [9]; above 128 µg/mL in the test with Streptococcus pneumoniae [10]; 0.25 µg/mL (≈ 0.245 µM) in the test with Streptococcus pyogenes [11]; above 128 µg/mL with Streptococcus pneumoniae [23]. Further, the MIC was 0.5 µg/mL (≈ 0.49 µM) in the test with Moraxella catarrhalis [12]; 0.5 µg/mL (≈ 0.49 µM) in the test with Staphylococcus aureus [13]; 0.5 µg/mL (≈ 0.49 µM) with Staphylococcus aureus [14]; 16 µg/mL (≈ 15.7 µM) in the test with Haemophilus influenzae [15]; 0.5 µg/mL (≈ 0.49 µM) in the test on Streptococcus pneumoniae [16]; 0.5 µg/mL (≈ 0.49 µM) in the test with Streptococcus pyogenes [17]. The MIC with Staphylococcus aureus [18] is 1 µg/mL (≈ 0.979 µM); with Streptococcus pneumoniae [19], above 128 µg/mL; with Streptococcus pyogenes [20] it was above 128 µg/mL; in the test with Moraxella catarrhalis [21], 0.25 µg/mL (≈ 0.245 µM); against Staphylococcus aureus [22], 1 µg/mL (≈ 0.979 µM).

The values above are taken from ChEMBL document CHEMBL1151705, “Novel azalides derived from 16-membered macrolides. Part II: Isolation of the linear 9-formylcarboxylic acid and its sequential macrocyclization with an amino alcohol or an azidoamine” (2008).
